# Results from different studies.
# Each line is one published result; the experiments were not run side by side.
# Cell line: MCF7
# Effect on: cell growth or viability
SMILES,test,setting,measurement,value
COc1ccc(C(=O)/C=C/c2cccc3ccccc23)cc1S(N)(=O)=O,SRB,10 µM,inhibition,160%
C[C@]12CC[C@@H]3c4ccc(O)cc4CC[C@H]3[C@@H]1CC[C@@H]2O,ATP luminescence,72 h,EC50,22.5 µM
COc1cc(C(CC(=O)c2ccc(Cl)cc2)NCCc2ccc(O)c(O)c2)ccc1O (stereo not drawn),MTT,,TGI,3.05 µM
CCCCCCCCCCCCNC(=S)NCCCC[C@H](NC(=O)OCc1ccccc1)C(=O)N[C@@H](C)C(=O)N[C@@H](CCCNC(=N)N)C(N)=O,MTT,72 h,EC50,64.7 to 76.6 µM
COc1cc(C(CC(=O)c2ccc([N+](=O)[O-])cc2)NCCc2ccc(O)c(O)c2)ccc1O (stereo not drawn),MTT,,TGI,0.29 µM
Cc1ccc2nc(-c3ccc([N+](=O)[O-])cc3)n(Cc3ccc(Cl)cc3)c2c1,MTT,,IC50,6.24 µM
COc1ccc(C(=O)/C=C/c2ccccc2Cl)cc1S(N)(=O)=O,SRB,10 µM,inhibition,4%
CCCCCCCCCCCCNC(=S)NCCCC[C@H](NS(C)(=O)=O)C(=O)N[C@H](C)C(=O)N[C@@H](CCCNC(=N)N)C(=O)N1CCOCC1,MTT,72 h,EC50,64.7 to 93.7 µM
COc1cc(C(CC(=O)c2ccc(C(C)(C)C)cc2)NCCc2ccc(O)c(O)c2)ccc1O (stereo not drawn),MTT,,TGI,4.24 µM
CCCCCCCC(=O)NCC(=O)OC,MTT,"10 µM, 48 h",inhibition,45%
CCOc1cc(-c2nc3ccc(C)cc3[nH]2)ccc1O,MTT,48 h,IC50,54.9 µM
COc1cc(CNC(=O)C[C@H](C)CCC=C(C)C)ccc1OCc1cn(-c2ccc(Cl)cc2)nn1,SRB,10 µM,inhibition,34%
Clc1ccc(-c2nc3ccccc3[nH]2)c(Cl)c1,MTT,48 h,IC50,55.8 µM
COc1ccc(-c2c(Cc3ccccc3)[nH]c(=NC(=O)c3ccccc3F)n2C)cc1,,,EC50,1.4 µM
COc1ccc(C(=O)/C=C/c2c(F)cccc2Cl)cc1S(N)(=O)=O,SRB,10 µM,inhibition,105%
COc1cccc2c1C(=O)c1c(O)c3c(c(O)c1C2=O)C[C@@](O)(C(=O)CO)C[C@@H]3O[C@H]1C[C@H](N)[C@H](O)[C@H](C)O1,MTT,48 h,IC50,3.1 µM
Cc1ccc2nc(-c3ccco3)[nH]c2c1,MTT,48 h,IC50,> 100 µM
CCOCCOCCOCCNC(=S)NCCCC[C@H](NS(C)(=O)=O)C(=O)N[C@@H](C)C(=O)N[C@@H](CCCNC(=N)N)C(N)=O,MTT,72 h,EC50,> 100 µM
COc1ccc(C(=O)/C=C/c2ccccc2Br)cc1S(N)(=O)=O,SRB,10 µM,inhibition,171%
COc1cccc(-c2nc3ccccc3[nH]2)c1,MTT,48 h,IC50,51.4 µM
COc1ccc(C(=O)/C=C/c2cc3c(cc2Br)OCO3)cc1S(N)(=O)=O,SRB,10 µM,inhibition,102%
C=CCn1c(-c2ccc(OC)c(OC)c2)nc2ccccc21,MTT,,IC50,37 µM
COc1ccccc1/C=C/C(=O)c1ccc(OC)c(S(N)(=O)=O)c1,SRB,48 h,GI50,2.7 µM
c1ccc2[nH]c(-c3ccncc3)nc2c1,MTT,48 h,IC50,> 100 µM
COc1cc(C(CC(C)=O)NCCc2ccc(O)c(O)c2)ccc1O (stereo not drawn),MTT,,TGI,46.2 µM
Cc1ccc2nc(-c3ccc([N+](=O)[O-])cc3)[nH]c2c1,MTT,48 h,IC50,10.5 µM
COc1ccc(C(=O)/C=C/c2ccc3c(c2)OC(F)(F)O3)cc1S(N)(=O)=O,SRB,10 µM,inhibition,7%
